Published values collected from several papers.
Target: Serine/threonine-protein kinase 33 (STK33, Homo sapiens, UniProt Q9BYT3)

COc1cnc(Nc2cccc(S(N)(=O)=O)c2)nc1N1CCN(c2ccccc2)CC1 — remaining binding (binding, competition with immobilised ligand; 1 µM): 100%
C[C@H]1CCN(c2nccc(-c3cnn4ncccc34)n2)C1 — remaining binding (binding; 1 µM): 100%
C[C@@H](c1cccc(C#N)c1)n1cc(Cl)cc(C(N)=O)c1=N — remaining binding (cell-free assay, competition with immobilised ligand; 1 µM): 100%
Cc1cnc(Nc2ccc(C(=O)N3CCC(N4CCCC4)CC3)cc2)nc1-c1cc2ccccc2s1 — remaining binding (binding, competition with immobilised ligand; 1 µM): 60%
O=C(O)c1cc(-c2ccc(C3CCNCC3)cc2)c2ccc(-c3ccc(C(F)(F)F)cc3)cc2c1 — remaining binding (cell-free assay, competition with immobilised ligand; 1 µM): 100%
CN(c1nccc(-c2cnn3ncccc23)n1)C1CC1 — remaining binding (binding; 1 µM): 100%
O=C(Nc1c[nH]nc1C(=O)NC1CCNCC1)c1cc(F)cc(F)c1 — remaining binding (binding, competition with immobilised ligand; 1 µM): 100%
COc1ccnn2ncc(-c3ccnc(N(C)C)n3)c12 — remaining binding (binding; 1 µM): 99%
O=C(NCCCN1CCOCC1)c1ccc(Nc2nccc(-c3cc4ccccc4s3)n2)cc1 — remaining binding (binding, competition with immobilised ligand; 1 µM): 80%
CCCCN(CCCC)C(=O)CN1C[C@@H](c2cc(OC)c3c(c2)OCO3)[C@H](C(=O)O)[C@H]1CC(C)(C)CCC — remaining binding (cell-free assay, competition with immobilised ligand; 1 µM): 100%
C[C@@H](c1ccc(-n2cnc3c(N)ncnc32)cc1)N1CCc2nn(C)c(Cc3ccccc3)c2C1=O — remaining binding (binding, competition with immobilised ligand; 0.1 µM): 100%
F[C@@H]1CCN(c2nccc(-c3cnn4ncccc34)n2)C1 — remaining binding (binding; 1 µM): 100%
O=C(NCc1ncc(C(F)(F)F)cc1Cl)c1ccc2c(c1)C1(CCS(=O)(=O)CC1)[C@H](C1CC1)N2S(=O)(=O)c1ccc(F)cc1 — remaining binding (cell-free assay, competition with immobilised ligand; 1 µM): 100%
O=C(NCCCN1CCOCC1)c1ccc(Nc2ncc(Cl)c(-c3ccc(Cl)s3)n2)cc1 — remaining binding (binding, competition with immobilised ligand; 1 µM): 68%
CC(=O)C1=C(C)N(c2cccc(C(F)(F)F)c2)C(=O)N[C@@H]1c1ccc(C#N)nc1 — remaining binding (cell-free assay, competition with immobilised ligand; 1 µM): 91.6%
FC(F)(F)Oc1cccc(-c2cnc3ccc(-c4ccncc4)nn23)c1 — remaining binding (binding, competition with immobilised ligand; 5 µM): 72%
N[C@H]1CCN(c2nccc(-c3cnn4ncccc34)n2)C1 — remaining binding (binding; 1 µM): 0%
CNC(=O)c1ccccc1Nc1cc(Nc2ccc(N3CCOCC3)cc2OC)ncc1C(F)(F)F — remaining binding (binding, competition with immobilised ligand; 1 µM): < 10%
Cc1cnn2ncc(-c3ccnc(N(C)C)n3)c2c1 — remaining binding (binding; 1 µM): 100%
O=C(Nc1ccc(Oc2ccc(F)cc2)cc1)N1CCc2ncccc2[C@H]1c1ccc(F)cc1 — remaining binding (cell-free assay, competition with immobilised ligand; 1 µM): 50%
CN(C)c1ncc(F)c(-c2cnn3ncccc23)n1 — remaining binding (binding; 1 µM): 100%
CNC(=O)[C@@H]1CC[C@@H](n2c(-c3ccc4cnccc4c3)nc3ccc(C(=O)NCc4cccc(C(N)=O)c4)cc32)C1 — remaining binding (binding, competition with immobilised ligand; 1 µM): 87%
